Most compounds without a hit are left out; they make up all but 2.2% or so of the library.
bCat nuc transl: modulators of beta-catenin nuclear translocation; HeLa beta-catenin nuclear translocation, immunofluorescence imaging; nuclear translocation activity, % at 5 µM; 190,000 compounds, 0.3% hits;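 active = nuclear translocation activity above 50% at 5 µM, with a well cell count of 50 or more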;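 also: per-cell ratio of nuclear to cytoplasmic median beta-catenin stain intensity; plate controls were DMSO negative control for no effect and GSK-3 inhibitor IX positive control for full effect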
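Assay system: human HeLa cells, native beta-catenin; doses: 5 µM primary, 0.02–20 µM confirmation; incubation: compound treatment 24 h, 37°C, 5% CO2; technique: fluorescence imaging of beta-catenin antibody stain plus DAPI; measure: % activation, nuclear-to-cytoplasmic median beta-catenin signal ratio per cell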
BaF3 parental: counter-screen for JAK2V617F inhibitors: parental Ba/F3 viability inhibitors; 220,000 compounds, 1.1% hits; inhibition, % at 5.6 µM; CellTiter-Glo ATP luminescence;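 active = inhibition above a per-campaign cutoff, the mean inhibition of all tested compounds plus 3 SD, cut at about 27% in these data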;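 also: 0% = DMSO wells and 100% = JAK Inhibitor I control wells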
MT stabilize HCS: microtubule stabilizers in HeLa cells. % tubulin-high responders, % at 10 µM. AID 2205. 200,000 compounds, 0.83% hits. HeLa tubulin immunostaining HCS, 24 h; share of cells brighter than vehicle mean+2SD;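 active = plate Z-score above 3 for both tubulin-high and condensed-nucleus cell shares, with cell loss under 80%, at 10 µM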;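 also: anti alpha tubulin signal scored within the nucleus-defined area of each cell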
IEC-6 cytotox: counter-screen for KLF5 inhibitors: cytotoxicity in IEC-6 cells; inhibition, % at 5 µM; IEC-6 cytotoxicity, luminescence viability; 290,000 compounds, 0.78% hits; AID 1825; in the data active = inhibition above about 22%;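 also: 0% = plate median of test compound wells and 100% = cytotoxic reference compound wells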
Ba/F3 V617F tox: lowers viability of Ba/F3 cells expressing EpoR and JAK2V617F; inhibition, % at 5.6 µM; ATP luminescence; 220,000 compounds, 1.1% hits;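 active = inhibition above the campaign mean plus 3 SD over all tested compounds, cut at about 24% in these data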;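 also: cytokine-independent growth of Ba/F3 cells driven by EpoR plus mutant JAK2; 0% = DMSO-treated cells and 100% = JAK inhibitor I control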
APP transl inh: APP translation inhibition; SH-SY5Y APP 5'UTR-luciferase reporter, luminescence; inhibition, % at 2 µM; 190,000 compounds, 0.82% hits; AID 1285;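 active = inhibition above a set limit, derived from the sample mean plus 3 SD, cut at about 45% in these data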
Active calls of the source: *; . = no result given.

SMILES | bCat nuc transl | BaF3 parental | MT stabilize HCS | IEC-6 cytotox | Ba/F3 V617F tox | APP transl inh
COc1ccc(-c2nc(-c3ccccc3)nc(N3CCN(C)CC3)c2C#N)cc1 | . | 5.9 | 28.0 | 3.7 | 0.9 | 12.9
CCOc1cc(C(=O)N=c2sccn2C)cc(Br)c1OC | . | . | . | 7.6 | . | .
CC[n+]1c(/C=C/N(C)c2ccccc2)oc2ccc(F)cc21 | -2.9 | 71.6* | 4.8 | 5.9 | 79.2* | -4.8
CN(C)C(=O)COc1ccc2c3c(c(=O)oc2c1)CCCC3 | . | . | . | 1.5 | . | .
O=C(NCCCN1CCN(c2cccc(Cl)c2)CC1)c1ccc(N2CCCC2=O)cc1 | -4.1 | 4.2 | 2.0 | -4.6 | -2.9 | 67.4*
COC(=O)Cc1c(C)c2ccc(OCc3nn[nH]n3)cc2oc1=O | -8.7 | 5.1 | 2.6 | -0.1 | 7.2 | 78.0*
COc1ccc(C[C@H]2COC(=O)[C@@H]2Cc2ccc(OC3OC(CO)C(O)C(O)C3O)c(OC)c2)cc1OC (stereo not given in full) | . | 41.4* | 3.4 | 2.3 | 22.8 | 5.0
Cc1ccc(C(=O)CSC2=C(C#N)C(c3ccco3)C3=C(CC(C)(C)CC3=O)N2)cc1 (stereo not given) | . | 5.0 | 2.2 | -1.0 | -0.2 | 2.4
O=[N+]([O-])c1ccc(Nc2ccccn2)c([N+](=O)[O-])c1 | -0.9 | 49.0* | 1.5 | -2.2 | 29.2* | -2.4
Cc1cccc(C)c1OCC(=O)NC1CC1 | . | . | . | 2.1 | . | .
Cc1ccc(NC(=O)c2cccs2)cc1 | . | 4.4 | 4.0 | -1.1 | -1.4 | -75.0
COC(=O)C(C)n1cnc2c(nnn2-c2ccccc2)c1=O (stereo not given) | . | . | . | -1.5 | . | .
CCc1cccc(CC)c1-n1c(-c2cccnc2)n[nH]c1=S | -9.0 | 3.9 | 3.4 | -3.1 | 0.7 | -12.5
CC(=O)n1cc(C(C[N+](=O)[O-])SCCN)c2ccccc21 (stereo not given) | 16.4 | 7.5 | 25.9* | -0.8 | 3.1 | -3.9
O=C(N/N=C/c1ccc(OCc2ccc(F)cc2)cc1)c1ccccc1 | -0.4 | -0.3 | 4.3 | 4.0 | -3.2 | -25.1
Cc1ccc2c(c1)S/C(=C\c1cccc[n+]1C)N2CCO | . | . | . | -4.7 | . | .
O=C(O)c1ccc(N/N=C/c2ccc(C(F)(F)F)cc2)cc1 | -1.3 | 1.9 | 1.5 | 17.7 | 0.5 | -61.2
CN(C)c1ccc(/C=C2\CCC/C(=C\c3ccccc3)C2=O)cc1 | 4.3 | 5.2 | 9.3* | 2.7 | -0.7 | -0.9
Cc1ccc(Nc2nc(-c3cccnc3)nc3ccccc23)cc1 | -0.5 | 29.8* | . | 19.0 | 49.2* | .
Cc1ncc([N+](=O)[O-])n1CC(=O)Nc1ccc(OC(F)(F)Cl)cc1 | . | . | . | 0.2 | . | .
COc1ccc(C(=O)/C=C2/C(=O)Nc3ccccc32)cc1 | . | . | . | 2.4 | . | .
O=C(c1ccc2c3c(cccc13)CC2)C1CCCN(Cc2ccncc2)C1 (stereo not given) | -0.5 | -0.9 | 2.5 | -5.3 | -1.4 | 3.7
Cc1ccc(N(CC(=O)NCC2CCCO2)C(=O)CCC(=O)Nc2cc(C)on2)cc1 (stereo not given) | . | . | . | 0.6 | . | .
COc1ccccc1C(=O)n1nc(-c2cccnc2)nc1N | -2.9 | -1.1 | 3.3 | -1.2 | -1.5 | 4.8
COc1ccc(C(=O)/C=C2/c3ccccc3CC(C)(C)N2C)cc1 | . | 4.4 | 27.5* | 13.4 | 3.5 | 47.9*
SMILES | bCat nuc transl | BaF3 parental | MT stabilize HCS | IEC-6 cytotox | Ba/F3 V617F tox | APP transl inh
Nc1c(-c2ccccc2Cl)cnn1-c1cccc([N+](=O)[O-])c1 | 1.5 | 46.4* | 2.9 | 2.4 | 1.5 | -31.9
Cc1sc2ncnc(NC3CCN(Cc4ccccc4)CC3)c2c1C | -4.8 | 33.9* | 4.0 | 16.3 | 32.5* | 4.5
O=C(CSCc1ccc([N+](=O)[O-])cc1)N/N=C/c1ccncc1 | 0.9 | 83.8* | 1.8 | -2.1 | 2.1 | -7.9
COc1ccc(-n2cc(-c3ccc(Cl)cc3)[nH]c2=S)cc1 | -0.1 | -0.8 | . | -5.9 | -4.9 | .
Cc1ccc2oc(-c3cccc(NC(=S)NC(=O)/C=C/c4ccco4)c3)nc2c1 | 11.2 | 5.3 | 37.2* | -0.3 | 1.7 | -15.6
c1ccc(-c2nnc3sc(-c4ccncc4)nn23)cc1 | . | 3.4 | 3.7 | -1.4 | 1.1 | -26.5
Nc1c(Cl)ncnc1N/N=C/c1ccccn1 | -1.4 | 6.2 | 2.9 | 9.1 | 4.9 | 92.0*
Fc1ccccc1COc1ccc2ccccc2c1CNc1nn[nH]n1 | -4.3 | 3.6 | 18.4* | -2.4 | -2.4 | -8.8

Source: PubChem
